Drawing on ChEMBL document CHEMBL1933013, “Synthesis, SAR, and preliminary mechanistic evaluation of novel antiproliferative N⁶,5'-bis-ureido- and 5'-carbamoyl-N⁶-ureidoadenosine derivatives” (Bioorg Med Chem, 2012), this text covers IC50 for 19 compounds.

Converted amounts (≈) assume the structure as drawn.

Assay [1] relates to L1210. The assay is described as follows: Antiproliferative activity against mouse L1210 cells after 48 hrs. The assay is classed as functional, cell-based. Particulars: L1210, 48 h. Summed up: (§1)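 Cells in growth medium grown with variable compound concentrations at 37 °C in humidified CO2-controlled atmosphere; incubation 48 h for L1210 and FM3A, 72 h for CEM, 96 h for HeLa. Cell number counted by Coulter counter; IC50 = concentration inhibiting proliferation by 50%.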

In assay [2] the test system is FM3A. Nature of the assay: Antiproliferative activity against mouse FM3A cells after 48 hrs. The assay is classed as functional, cell-based. The method, boiled down: as §1
For assay [3], the system named is CCRF-CEM. The assay is described as follows: Antiproliferative activity against human CEM cells after 72 hrs. The assay is classed as cell-based. The method, boiled down: as §1
Assay [4] concerns HeLa. The assay is described as follows: Antiproliferative activity against human HeLa cells after 96 hrs. The assay is classed as functional, cell-based. The method, boiled down: as §1

As a reminder, the IC50 is the point on the concentration scale where inhibition reaches its midpoint. Regarding `CNC(=O)OC[C@H]1O[C@@H](n2cnc3c(NC(=O)NCc4ccccc4)ncnc32)[C@H](O[Si](C)(C)C(C)(C)C)[C@@H]1O[Si](C)(C)C(C)(C)C`, the concentration for half-maximal inhibition (IC50) in assay [1] was 101 µg/mL (≈ 147 µM); in assay [2] it was more than 200 µg/mL; in assay [3] it was more than 200 µg/mL; in assay [4] it was 23 µg/mL (≈ 33.5 µM).
With `CNC(=O)OC[C@H]1O[C@@H](n2cnc3c(NC(=O)Nc4cccc(I)c4)ncnc32)[C@H](O[Si](C)(C)C(C)(C)C)[C@@H]1O[Si](C)(C)C(C)(C)C`, the half-maximal inhibitory concentration (IC50) in assay [1], in assay [2], in assay [3] and in assay [4] was more than 200 µg/mL in each case.
`CNC(=O)NC[C@H]1O[C@@H](n2cnc3c(NC(=O)Nc4ccc([N+](=O)[O-])cc4)ncnc32)[C@H](O[Si](C)(C)C(C)(C)C)[C@@H]1O[Si](C)(C)C(C)(C)C`: the concentration for half-maximal inhibition (IC50) in assay [1] was not below 200 µg/mL; in assay [2] it was more than 200 µg/mL; in assay [3], more than 200 µg/mL; in assay [4], more than 200 µg/mL.
On to `CCCNC(=O)Nc1ncnc2c1ncn2[C@@H]1O[C@H](CNC(=O)NC)[C@@H](O[Si](C)(C)C(C)(C)C)[C@H]1O[Si](C)(C)C(C)(C)C`, for which the IC50 in assay [1] is 3.9 µg/mL (≈ 6.12 µM); in assay [2], 4.7 µg/mL (≈ 7.38 µM); in assay [3], 4.4 µg/mL (≈ 6.91 µM); in assay [4] it was 3.3 µg/mL (≈ 5.18 µM).
For `CNC(=O)OC[C@H]1O[C@@H](n2cnc3c(NC(=O)NC4CCCCC4)ncnc32)[C@H](O[Si](C)(C)C(C)(C)C)[C@@H]1O[Si](C)(C)C(C)(C)C`, in that order: 74 µg/mL (≈ 109 µM), more than 200 µg/mL, 175 µg/mL (≈ 258 µM) and 69 µg/mL (≈ 102 µM).
With `CNC(=O)NC[C@H]1O[C@@H](n2cnc3c(NC(=O)Nc4ccc(I)cc4)ncnc32)[C@H](O[Si](C)(C)C(C)(C)C)[C@@H]1O[Si](C)(C)C(C)(C)C`, the half-maximal inhibitory concentration (IC50) in assay [1] was 43 µg/mL (≈ 54 µM); in assay [3] it was 68 µg/mL (≈ 85.3 µM); in assay [4] it was 18 µg/mL (≈ 22.6 µM).
For `CNC(=O)NC[C@H]1O[C@@H](n2cnc3c(NC(=O)Nc4ccc(OC)cc4)ncnc32)[C@H](O[Si](C)(C)C(C)(C)C)[C@@H]1O[Si](C)(C)C(C)(C)C`, the IC50 is 3.8 µg/mL (≈ 5.42 µM) in assay [1], 5.8 µg/mL (≈ 8.27 µM) in assay [2], 5.2 µg/mL (≈ 7.42 µM) in assay [3] and 2.6 µg/mL (≈ 3.71 µM) in assay [4].
`CNC(=O)OC[C@H]1O[C@@H](n2cnc3c(NC(=O)Nc4ccc([N+](=O)[O-])cc4)ncnc32)[C@H](O[Si](C)(C)C(C)(C)C)[C@@H]1O[Si](C)(C)C(C)(C)C`: the concentration for half-maximal inhibition (IC50) in assay [1] is 7.7 µg/mL (≈ 10.7 µM); in assay [2], 24 µg/mL (≈ 33.5 µM); in assay [3] it was 15 µg/mL (≈ 20.9 µM); in assay [4] it was 1.5 µg/mL (≈ 2.09 µM).
With `CNC(=O)OC[C@H]1O[C@@H](n2cnc3c(NC(=O)Nc4ccc(OC)cc4)ncnc32)[C@H](O[Si](C)(C)C(C)(C)C)[C@@H]1O[Si](C)(C)C(C)(C)C`, the IC50 is more than 200 µg/mL in assay [1], more than 200 µg/mL in assay [2], more than 200 µg/mL in assay [3] and not below 200 µg/mL in assay [4].
`CNC(=O)OC[C@H]1O[C@@H](n2cnc3c(NC(=O)Nc4ccccc4)ncnc32)[C@H](O[Si](C)(C)C(C)(C)C)[C@@H]1O[Si](C)(C)C(C)(C)C`: the IC50 in assay [1] was 160 µg/mL (≈ 238 µM); in assay [2], more than 200 µg/mL; in assay [3], more than 200 µg/mL; in assay [4], not below 200 µg/mL.
Regarding `CCCCCCNC(=O)Nc1ncnc2c1ncn2[C@@H]1O[C@H](CNC(=O)NC)[C@@H](O[Si](C)(C)C(C)(C)C)[C@H]1O[Si](C)(C)C(C)(C)C`, the half-inhibitory concentration (IC50) in assay [1] is 74 µg/mL (≈ 109 µM); in assay [3], 68 µg/mL (≈ 100 µM); in assay [4], 74 µg/mL (≈ 109 µM).
As for `CNC(=O)NC[C@H]1O[C@@H](n2cnc3c(NC(=O)Nc4cccc(I)c4)ncnc32)[C@H](O[Si](C)(C)C(C)(C)C)[C@@H]1O[Si](C)(C)C(C)(C)C`, the IC50 is 38 µg/mL (≈ 47.7 µM) in assay [1], 182 µg/mL (≈ 228 µM) in assay [3] and 21 µg/mL (≈ 26.4 µM) in assay [4].
Consider `CNC(=O)OC[C@H]1O[C@@H](n2cnc3c(NC(=O)Nc4ccc(Cl)cc4)ncnc32)[C@H](O[Si](C)(C)C(C)(C)C)[C@@H]1O[Si](C)(C)C(C)(C)C`, for which the IC50 in assay [1], in assay [2], in assay [3] and in assay [4] was more than 200 µg/mL in each case.
On to `CNC(=O)NC[C@H]1O[C@@H](n2cnc3c(NC(=O)NC4CCCCC4)ncnc32)[C@H](O[Si](C)(C)C(C)(C)C)[C@@H]1O[Si](C)(C)C(C)(C)C`, for which the half-inhibitory concentration (IC50) in assay [1] turned out to be 20 µg/mL (≈ 29.5 µM); in assay [2], 8.4 µg/mL (≈ 12.4 µM); in assay [3], 5.2 µg/mL (≈ 7.68 µM); in assay [4], 11 µg/mL (≈ 16.2 µM).
For `CCCNC(=O)Nc1ncnc2c1ncn2[C@@H]1O[C@H](COC(=O)NC)[C@@H](O[Si](C)(C)C(C)(C)C)[C@H]1O[Si](C)(C)C(C)(C)C`, in that order: 18 µg/mL (≈ 28.2 µM), 23 µg/mL (≈ 36.1 µM), 59 µg/mL (≈ 92.5 µM) and 55 µg/mL (≈ 86.2 µM).
For the compound `CNC(=O)NC[C@H]1O[C@@H](n2cnc3c(NC(=O)NCc4ccccc4)ncnc32)[C@H](O[Si](C)(C)C(C)(C)C)[C@@H]1O[Si](C)(C)C(C)(C)C`, the IC50 in assay [1] amounted to 4.6 µg/mL (≈ 6.72 µM); in assay [2], 9.2 µg/mL (≈ 13.4 µM); in assay [3], 8.3 µg/mL (≈ 12.1 µM); in assay [4], 3.8 µg/mL (≈ 5.55 µM).
For `CNC(=O)OC[C@H]1O[C@@H](n2cnc3c(NC(=O)Nc4ccc(I)cc4)ncnc32)[C@H](O[Si](C)(C)C(C)(C)C)[C@@H]1O[Si](C)(C)C(C)(C)C`, in that order: more than 200 µg/mL, more than 200 µg/mL, not below 200 µg/mL and 143 µg/mL (≈ 179 µM).
For the compound `CCCCCCNC(=O)Nc1ncnc2c1ncn2[C@@H]1O[C@H](COC(=O)NC)[C@@H](O[Si](C)(C)C(C)(C)C)[C@H]1O[Si](C)(C)C(C)(C)C`, the concentration for half-maximal inhibition (IC50) in assay [1] was more than 200 µg/mL; in assay [2], more than 200 µg/mL; in assay [3], 175 µg/mL (≈ 257 µM); in assay [4] it was 88 µg/mL (≈ 129 µM).
As to `CNC(=O)NC[C@H]1O[C@@H](n2cnc3c(NC(=O)Nc4ccc(Cl)cc4)ncnc32)[C@H](O[Si](C)(C)C(C)(C)C)[C@@H]1O[Si](C)(C)C(C)(C)C`, the IC50 in assay [1] turned out to be 5.6 µg/mL (≈ 7.94 µM); in assay [2] it was 33 µg/mL (≈ 46.8 µM); in assay [3] it was 14 µg/mL (≈ 19.8 µM); in assay [4], 3.4 µg/mL (≈ 4.82 µM).
